Results on 19 compounds are retold here after ChEMBL document CHEMBL1125581 (J Med Chem, 1991).

For one assay, the target named is Muscarinic acetylcholine receptor M3 (Rattus norvegicus, UniProt P08483). Put plainly: Inhibition of binding of [3H]N-methylscopolamine to muscarinic acetylcholine receptor M3 of transfected rat A9L cells. In kind it is cell-based.
Chain of Muscarinic acetylcholine receptor M3 (P08483 whole entry): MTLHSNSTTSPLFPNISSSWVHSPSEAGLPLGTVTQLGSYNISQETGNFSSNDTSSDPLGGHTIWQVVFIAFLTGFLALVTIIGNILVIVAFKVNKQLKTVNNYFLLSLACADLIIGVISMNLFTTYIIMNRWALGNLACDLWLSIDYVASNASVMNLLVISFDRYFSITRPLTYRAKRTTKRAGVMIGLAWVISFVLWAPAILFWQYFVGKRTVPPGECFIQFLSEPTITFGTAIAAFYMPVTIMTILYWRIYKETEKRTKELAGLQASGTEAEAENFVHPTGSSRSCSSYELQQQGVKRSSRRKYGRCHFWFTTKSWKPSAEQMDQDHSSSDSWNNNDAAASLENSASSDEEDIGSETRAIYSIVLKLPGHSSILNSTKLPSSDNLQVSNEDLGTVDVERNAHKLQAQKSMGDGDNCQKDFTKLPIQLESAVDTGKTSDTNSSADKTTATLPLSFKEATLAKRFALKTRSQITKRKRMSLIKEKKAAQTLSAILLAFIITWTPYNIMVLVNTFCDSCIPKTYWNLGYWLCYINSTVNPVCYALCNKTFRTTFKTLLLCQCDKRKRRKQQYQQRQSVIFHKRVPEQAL
`CN1CCN(CC(=O)N2c3ccc(S(=O)(=O)NCCN)cc3C(=O)Nc3cccnc32)CC1` returned an inhibition constant (Ki) of over 30000 nM.
The same measure, in the same setting: the value for `NCCC(=O)NCCN1CCN(CC(=O)N2c3ccccc3C(=O)Nc3cccnc32)CC1` was 6650 nM; that for `CN1CCN(CC(=O)N2c3cc(CO)ccc3C(=O)Nc3cccnc32)CC1` was 4400 nM.
The compound `CC(C)(C)OC(=O)NCCCCNC(=O)c1ccc(CN2CCN(CC(=O)N3c4ccccc4C(=O)Nc4cccnc43)CC2)cc1` returned a Ki of 3470 nM.
Compound `CC(=O)NCCN1CCN(CC(=O)N2c3ccccc3C(=O)Nc3cccnc32)CC1` returned a Ki of 970 nM.
In turn, `CC(C)(C)OC(=O)NCCC(=O)NCCN1CCN(CC(=O)N2c3ccccc3C(=O)Nc3cccnc32)CC1` had an inhibitory constant (Ki) of 6190 nM.
`Cc1scc2c1N(C(=O)CN1CCN(C)CC1)c1ccccc1NC2=O` [TELENZEPINE] showed a Ki of 6.9 nM.

The target of another assay is T1, Muscarinic acetylcholine receptor M2 (Rattus norvegicus, UniProt P10980).
T1 sequence (P10980 whole entry): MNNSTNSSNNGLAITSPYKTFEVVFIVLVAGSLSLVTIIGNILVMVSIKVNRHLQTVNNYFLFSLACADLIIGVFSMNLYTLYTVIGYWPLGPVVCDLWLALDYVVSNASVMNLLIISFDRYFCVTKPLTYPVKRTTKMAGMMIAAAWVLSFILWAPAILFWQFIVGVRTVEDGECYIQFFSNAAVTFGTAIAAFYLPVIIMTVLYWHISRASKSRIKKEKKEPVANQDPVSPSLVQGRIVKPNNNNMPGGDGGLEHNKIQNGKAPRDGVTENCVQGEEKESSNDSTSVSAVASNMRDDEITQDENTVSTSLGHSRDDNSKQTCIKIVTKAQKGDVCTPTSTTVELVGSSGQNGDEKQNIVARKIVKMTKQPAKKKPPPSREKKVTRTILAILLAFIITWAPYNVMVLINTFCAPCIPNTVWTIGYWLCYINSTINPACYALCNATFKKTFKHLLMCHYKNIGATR
Put plainly: Inhibition of binding of [3H]N-methylscopolamine to muscarinic acetylcholine receptor M2 of rat heart tissue membrane. The format is tissue-based. A digest of the protocol:
(§1)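 Rat heart membranes (150–300 μg protein) incubated 90 min at 37 °C in DMEM-Hepes with 0.5 nM [3H]NMS and varied unlabeled analogue concentrations. Bound radioligand collected by rapid GF/B filtration, washed with ice-cold 0.9% NaCl, and scintillation counted. Nonspecific binding with 1 μM atropine subtracted. Ki values come from one to three determinations, each in triplicate.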
`NCCCCCN1CCN(CC(=O)N2c3ccccc3C(=O)Nc3cccnc32)CC1` displayed an inhibition constant Ki of 5890 nM.
In turn, `CC(C)(C)OC(=O)NCCNC(=O)c1ccc(CN2CCN(CC(=O)N3c4ccccc4C(=O)Nc4cccnc43)CC2)cc1` gave a Ki of 2500 nM.
On to `NCCCCCCN1CCN(CC(=O)N2c3ccccc3C(=O)Nc3cccnc32)CC1`, for which the Ki was 1340 nM.
As for `C#CCN1CCN(CC(=O)N2c3ccccc3C(=O)Nc3cccnc32)CC1`, the affinity corresponds to a Ki of 1370 nM.
The compound `O=C1Nc2cccnc2N(C(=O)CN2CCN(CCCCCN3C(=O)c4ccccc4C3=O)CC2)c2ccccc21` showed a Ki of 20 nM.
Regarding `NCCCN1CCN(CC(=O)N2c3ccccc3C(=O)Nc3cccnc32)CC1`, the affinity corresponds to a Ki of 5120 nM.
The compound `NCCC(=O)NCCN1CCN(CC(=O)N2c3ccccc3C(=O)Nc3cccnc32)CC1` came in with a Ki of 5840 nM.
In turn, `CC(C)(C)OC(=O)NCCCCNC(=O)c1ccc(CN2CCN(CC(=O)N3c4ccccc4C(=O)Nc4cccnc43)CC2)cc1` showed a Ki of 1090 nM.
`O=C1Nc2cccnc2N(C(=O)CN2CCN(CCCN3C(=O)c4ccccc4C3=O)CC2)c2ccccc21` had a Ki of 840 nM.
As to `NCCCCN1CCN(CC(=O)N2c3ccccc3C(=O)Nc3cccnc32)CC1`, the Ki is 1740 nM.
For the compound `CC(=O)NCCN1CCN(CC(=O)N2c3ccccc3C(=O)Nc3cccnc32)CC1`, the affinity corresponds to a Ki of 2520 nM.
Regarding `CC(C)(C)OC(=O)NCCC(=O)NCCN1CCN(CC(=O)N2c3ccccc3C(=O)Nc3cccnc32)CC1`, affinity was put at a Ki of 6060 nM.
`Cc1scc2c1N(C(=O)CN1CCN(C)CC1)c1ccccc1NC2=O` [TELENZEPINE] yielded a Ki of 50.3 nM.

For a further assay, the target named is T2, Muscarinic acetylcholine receptor M1 (Rattus norvegicus, UniProt P08482).
T2 sequence (P08482 whole entry): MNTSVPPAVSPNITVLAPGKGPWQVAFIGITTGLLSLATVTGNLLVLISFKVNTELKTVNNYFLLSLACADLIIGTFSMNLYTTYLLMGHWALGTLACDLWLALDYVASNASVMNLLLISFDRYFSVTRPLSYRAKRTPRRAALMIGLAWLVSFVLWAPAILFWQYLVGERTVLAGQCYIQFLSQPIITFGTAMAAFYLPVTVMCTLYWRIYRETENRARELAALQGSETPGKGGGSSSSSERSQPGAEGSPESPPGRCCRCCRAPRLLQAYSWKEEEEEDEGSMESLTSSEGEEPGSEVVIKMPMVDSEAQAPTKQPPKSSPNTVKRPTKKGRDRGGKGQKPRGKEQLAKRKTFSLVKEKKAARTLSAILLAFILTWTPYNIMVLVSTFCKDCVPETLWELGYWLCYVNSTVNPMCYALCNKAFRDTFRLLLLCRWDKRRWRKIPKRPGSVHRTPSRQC
Put plainly: Inhibition of binding of [3H]N-methylscopolamine to muscarinic acetylcholine receptor M1 of transfected rat A9L cells. The format is cell-based.
Turning to `NCCCCCN1CCN(CC(=O)N2c3ccccc3C(=O)Nc3cccnc32)CC1`, the Ki was 1170 nM.
`NCCCCCCN1CCN(CC(=O)N2c3ccccc3C(=O)Nc3cccnc32)CC1`: affinity was put at a Ki of 1310 nM.
As for `C#CCN1CCN(CC(=O)N2c3ccccc3C(=O)Nc3cccnc32)CC1`, the Ki is 1670 nM.
`O=C1Nc2cccnc2N(C(=O)CN2CCN(CCCCCN3C(=O)c4ccccc4C3=O)CC2)c2ccccc21` showed a Ki of 60 nM.
`NCCCN1CCN(CC(=O)N2c3ccccc3C(=O)Nc3cccnc32)CC1` yielded an inhibitory constant (Ki) of 3870 nM.
In turn, `CN1CCN(CC(=O)N2c3ccc(S(=O)(=O)NCCN)cc3C(=O)Nc3cccnc32)CC1` displayed a Ki of over 30000 nM.
For `NCCC(=O)NCCN1CCN(CC(=O)N2c3ccccc3C(=O)Nc3cccnc32)CC1`, the Ki worked out at 4340 nM.
`CN1CCN(CC(=O)N2c3cc(CO)ccc3C(=O)Nc3cccnc32)CC1` returned a Ki of 4400 nM.
`CC(C)(C)OC(=O)NCCCCNC(=O)c1ccc(CN2CCN(CC(=O)N3c4ccccc4C(=O)Nc4cccnc43)CC2)cc1` had a Ki of 1680 nM.
For the compound `O=C1Nc2cccnc2N(C(=O)CN2CCN(CCCN3C(=O)c4ccccc4C3=O)CC2)c2ccccc21`, the inhibition constant Ki was 1810 nM.
As for `NCCCCN1CCN(CC(=O)N2c3ccccc3C(=O)Nc3cccnc32)CC1`, the inhibitory constant (Ki) worked out at 3080 nM.
As to `CC(=O)NCCN1CCN(CC(=O)N2c3ccccc3C(=O)Nc3cccnc32)CC1`, the Ki is 670 nM.
As for `CC(C)(C)OC(=O)NCCC(=O)NCCN1CCN(CC(=O)N2c3ccccc3C(=O)Nc3cccnc32)CC1`, the Ki was found to be 13300 nM.
Same read-out and setting: the value for `Cc1scc2c1N(C(=O)CN1CCN(C)CC1)c1ccccc1NC2=O` [TELENZEPINE] was 1.8 nM.

Another assay deals with T2, Muscarinic acetylcholine receptor M1. Put plainly: Inhibition of binding of [3H]N-Methyl-scopolamine to Muscarinic acetylcholine receptor M1 of transfected A9L cells. The format is cell-based. A digest of the protocol: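 Confluent A9L (transfected m1/m3) or NG108-15 (m4) cultures were lysed in 2 mM Tris-HCl pH 7.1/1 mM EDTA, 30 min, 2 °C, then homogenized. Crude membranes were spun at 50000g. Membranes (150–300 μg protein) were incubated with 0.5 nM [3H]NMS and varied analogue in DMEM-Hepes for 90 min at 37 °C, then filtered. Nonspecific binding was set with 1 μM atropine. Ki values are from 1–3 triplicate determinations.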
Compound `NCCCCCCCCCN1CCN(CC(=O)N2c3ccccc3C(=O)Nc3cccnc32)CC1` displayed a Ki of 24 nM.
In turn, `NCCCCCCCCN1CCN(CC(=O)N2c3ccccc3C(=O)Nc3cccnc32)CC1` registered a Ki of 20 nM.
For `CC(=O)NCCCCCCCCCN1CCN(CC(=O)N2c3ccccc3C(=O)Nc3cccnc32)CC1`, affinity was put at a Ki of 52 nM.
In turn, `COc1ccccc1CNCCCCCCCCCCN1CCN(CC(=O)N2c3ccccc3C(=O)Nc3cccnc32)CC1` returned an inhibitory constant (Ki) of 3.3 nM.

The next assay deals with T3, Muscarinic acetylcholine receptor M4 (Rattus norvegicus, UniProt P08485).
T3 sequence (P08485 whole entry): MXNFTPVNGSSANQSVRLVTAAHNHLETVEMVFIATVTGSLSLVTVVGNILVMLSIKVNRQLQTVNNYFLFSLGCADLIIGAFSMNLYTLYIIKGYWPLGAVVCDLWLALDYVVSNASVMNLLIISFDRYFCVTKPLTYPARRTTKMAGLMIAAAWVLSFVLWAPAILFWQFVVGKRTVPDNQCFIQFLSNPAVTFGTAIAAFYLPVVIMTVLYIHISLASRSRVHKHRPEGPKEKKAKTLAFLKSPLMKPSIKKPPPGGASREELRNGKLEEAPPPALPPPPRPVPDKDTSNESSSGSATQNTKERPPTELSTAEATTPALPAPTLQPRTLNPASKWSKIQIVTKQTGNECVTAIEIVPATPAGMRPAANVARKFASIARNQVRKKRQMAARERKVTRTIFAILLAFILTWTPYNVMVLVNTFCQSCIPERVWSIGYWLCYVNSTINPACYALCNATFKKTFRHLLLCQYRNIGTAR
Put plainly: Inhibition of binding of [3H]N-Methyl-scopolamine to muscarinic acetylcholine receptor M4 of rat […] NG108-15 cells. In kind it is cell-based.
Consider `CC(=O)NCCN1CCN(CC(=O)N2c3ccccc3C(=O)Nc3cccnc32)CC1`, for which the affinity corresponds to a Ki of 2570 nM.
For the compound `Cc1scc2c1N(C(=O)CN1CCN(C)CC1)c1ccccc1NC2=O` [TELENZEPINE], the Ki is 17.4 nM.

A further assay has as its target T1, Muscarinic acetylcholine receptor M2. Kind of assay: Inhibition of binding of [3H]N-Methyl-scopolamine to Muscarinic acetylcholine receptor M2 of rat heart tissue membranes. The format is cell membranes, Membrane. A digest of the protocol:
as §1
For the compound `NCCCCCCCCCN1CCN(CC(=O)N2c3ccccc3C(=O)Nc3cccnc32)CC1`, the affinity, expressed as Ki, was 24 nM.
For `NCCCCCCCCN1CCN(CC(=O)N2c3ccccc3C(=O)Nc3cccnc32)CC1`, the Ki came out at 26 nM.
As for `CC(=O)NCCCCCCCCCN1CCN(CC(=O)N2c3ccccc3C(=O)Nc3cccnc32)CC1`, the Ki was 50 nM.
In turn, `COc1ccccc1CNCCCCCCCCCCN1CCN(CC(=O)N2c3ccccc3C(=O)Nc3cccnc32)CC1` came in with a Ki of 22 nM.

By Ki is commonly meant a dissociation constant, usually derived from enzyme kinetics or from competition with a known ligand. Low readings indicate tighter binding, high ones weaker binding.
